Screening data from PubChem BioAssay.
T cruzi repl = inhibitors of intracellular T. cruzi growth, primary screen, luminescence, NIH3T3 host cells; T. cruzi beta-gal in NIH3T3, 90 h; inhibition, % (no concentration beside the values); actives 1.4% (n = 300,000); AID 1885, 2009;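 active = mean inhibition across valid replicates above about 55%, limit read from the data; inconclusive = mean below that limit but half or more replicates reach it; inactive = mean below it, under half of replicates reach it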;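 also: signal also drops with host cell toxicity which is not excluded here; 0% = plate median of DMSO wells and 100% = zero luminescence signal; higher percent means less beta-gal luminescence so fewer parasites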
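Test system: β-gal T. cruzi (Tulahuen C4) inside NIH/3T3 cells / Quantity: 5,000 cells/well / Measured by: luminescence from GalScreen with 0.05% NP40, read after 60 min / Medium: DMEM plus 2% FBS / Measure: parasite load inhibition, % / Reagent: Tulahuen C4 trypomastigotes, 5000/well / Schedule: co-culture of at least 90 h after 3 h attachment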
NALP1 yeast inh = NALP1 inflammasome inhibitors in reconstituted yeast, colorimetric, S. cerevisiae, triplicate retest; S. cerevisiae NALP1/ASC/caspase-1 growth, X-gal OD620, 72 h; inhibition, % at 10 µM; actives 0.61% (n = 280,000); AID 2071, 2009; in the data active = inhibition mostly above about 24%, no sharp cut-off; inactive = mostly below about 32%
Calb FLC = C. albicans growth inhibition with fluconazole, primary screen, CaCi-2 strain, Alamar Blue fluorescence; C. albicans CaCi-2 + fluconazole, 48 h; growth inhibition, % (no concentration beside the values); AID 1979, 2009; actives 0.57% (n = 300,000);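 active = growth inhibition above about 58% in most replicates, limit read from the data, passing the limit was not always enough; inconclusive = exactly half the replicates above a set limit; inactive = most replicates below a set limit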;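 also: all wells also contain fluconazole at 8 µg/ml as a sub-toxic cotreatment; 0% = median of DMSO wells and 100% = median of geldanamycin control wells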
PolyA inh = polyadenylation inhibitors in yeast reporter cells, primary screen, luminescence, S. cerevisiae. S. cerevisiae SKY197-pL101 polyadenylation reporter, beta-gal luminescence; efflux-impaired pdr1/pdr3 knockout yeast; score 100 = 6 SD above DMSO. activity score, % at 12 µM. actives 0.02% (n = 300,000). AID 1875, 2009;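 active = lowest replicate activity score at least 50, where 100 means six control SD above control mean; inconclusive = lowest score under 50 but half or more replicates reach 50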;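 also: yeast exposed to compound for 9 h at 30 °C; higher score means more reporter readthrough which indicates perturbed polyadenylation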
NALP3 yeast inh = NALP3 inflammasome inhibitors in reconstituted yeast, primary screen, luminescence, uHTS; Yeast reconstituted NLRP3/ASC/caspase-1, beta-gal luminescence, 24 h; AID 2825, 2010; actives 0.39% (n = 330,000); inhibition, % at 10 µM;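 active = inhibition of 50% or more; inactive = inhibition below 50%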;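 also: plate controls were induced DMSO wells for no effect and uninduced yeast grown without galactose for full effect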
L major viab = Leishmania major promastigote growth inhibition, primary screen. inhibition, % at 10 µM. Leishmania major promastigotes, resazurin fluorescence viability. actives 9% (n = 200,000). AID 1063, 2008; in the data active = inhibition above about 50%;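 also: promastigotes grown with compound for 44 hours at 28 °C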
* marks the source's active call; other numbers are inactive results; ? = inconclusive; . = not tested or not shown. Many of the other results were omitted from the sample, so hits are more common in it than they were.

SMILES	T cruzi repl	NALP1 yeast inh	Calb FLC	PolyA inh	NALP3 yeast inh	L major viab
CC(C)[C@@H]1CC[C@@H](C)C[C@H]1OC(=O)C[n+]1cc(-c2ccc(Cl)cc2)n2c1CCCCC2	51	7	95*	13	24	.
O=C(CCN1C(=O)/C(=C\c2cccc(Br)c2)SC1=S)N1CCOCC1	-21	-1	10	27	4	.
Cc1cccc(CSc2nnc(-c3cccs3)n2Cc2ccco2)c1	12	-4	47	-39	-20	90*
CCN1CCN(C(=O)c2ccccc2N(Cc2ccccc2)S(C)(=O)=O)CC1	6	7	0	9	1	-6
CC(=O)Nc1cccc(OCC(=O)NC(C)c2ccc3ccccc3c2)c1 (stereo unspecified)	6	17	3	-11	9	.
CCN(CC)c1ccc(NC(=O)COC(=O)c2ccc3ccccc3n2)cc1	-6	35	-16	12	16	2
COc1ccc(C(=O)/C=C/c2ccc(OC(=O)c3cc(OC)c(OC)c(OC)c3)cc2)cc1	-5	18	0	-6	-2	65*
CCN(CCC(=O)Nc1cc([N+](=O)[O-])ccc1OC)Cc1ccccc1	-17	25	-4	4	12	67*
Cc1cccn2c(=O)c3cc(C(=O)NCC4CCCO4)c(=N)n(CC4CCCO4)c3nc12 (stereo unspecified)	-3	17	-8	13	18	.
COc1cccc(-c2nc(-c3ccc4c(c3)-c3ccccc3S4(=O)=O)c(-c3ccccc3)[nH]2)c1OC	40	-102	6	3	2	57*
CC(C)(C)OC(=O)CNC(=O)c1nc[nH]c1C(=O)N1CCNCC1	-10	.	-16	1	12	.
C=CCN1C(=O)/C(=C\c2ccc(OC(=O)c3ccco3)c(OC)c2)SC1=S	-9	30*	7	-10	-7	-4
CN1/C(=C\C=[N+](C)c2ccccc2)C(C)(C)c2ccccc21	64*	5	105*	-15	-2	100*
CCOc1ccc(C(C)=O)cc1CSc1nnnn1-c1ccc(O)cc1	-8	2	19	8	14	60*
O=C(C[C@@H]1C/C=C\C[C@H](Cc2ccc(F)cc2)C(=O)OC[C@@H](c2ccccc2)NC1=O)NCCO	.	.	.	.	15	.
C/C(=N/NC(=O)CN(c1ccccc1)S(=O)(=O)c1ccccc1)c1ccccc1O	7	5	2	-12	5	.
CCCCc1ccc(S(=O)(=O)NC2CCS(=O)(=O)C2)cc1 (stereo unspecified)	1	32	20	-2	-1	.
O=C(COc1cccc2cccnc12)N1CCc2ccccc21	-4	13	40	1	5	-1
COc1ccccc1-c1nn2c(-c3ccco3)nnc2s1	27	-2	28	-20	13	67*
N#CC1=CN(Cc2ccccc2)C=C(/C=N/Nc2ccccc2)C1	-14	-12	-32	-23	9	98*
C=CCN1C(c2ccc(OCC)cc2)=CS/C1=C(\C#N)c1nnc2n1CCCCC2	13	13	-21	23	7	6
CCn1c(C(=O)NCCCN2CCc3ccccc3C2)cc2sccc21	11	38	-54	2	13	91*
O=C1CC(c2ccc(S(=O)(=O)Nc3cc(C(F)(F)F)cc(C(F)(F)F)c3)cc2)CN1 (stereo unspecified)	-12	8	16	12	-8	-9
CCCCC(=O)NC(c1ccco1)c1cc(Cl)c2cccnc2c1O (stereo unspecified)	63*	-4	112*	-5	3	18
CC(C)C(C(=O)NCC1CCCO1)N(Cc1ccccc1)C(=O)CNS(=O)(=O)c1ccccc1 (stereo unspecified)	5	17	0	20	1	.
CN(C)CCC(=O)c1ccc(Cl)cc1	-9	-15	23	-9	15	100*
COc1cccc(NC(=S)NN=C2CCC(C(C)(C)C)CC2)c1 (stereo unspecified)	-16	-36	-12	-22	19	-3
COc1ccc(N2CC(O)(c3ccc(OC(F)F)cc3)[N+]3=C2CCCC3)cc1 (stereo unspecified)	19	12	-6	-10	12	-4
